Hck Nef HTS: human Hck-Nef kinase inhibition; P08631; Recombinant Hck-YEEI plus Nef, Z-Lyte FRET kinase assay; inhibition, % at 20 µM; 220,000 tested, 0.68% active;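 active = Hck-Nef kinase inhibition above about 50%, limit read from the data; inactive = inhibition below that limit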;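 also: 0% = DMSO with Hck plus Nef and 100% = Hck alone without Nef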
Runt-CBFb FRET: blocks binding of human RUNX1 Runt domain to CBFb; Cerulean-Runt/Venus-CBFb FRET ratio 530/480, 1 h; inhibition, % at 20 µM; AID 1496; 220,000 tested, 0.46% active;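 active = inhibition over about 50% at 20 µM in the single-dose screen, limit read from the data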;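 also: 0% = DMSO wells and 100% = excess unlabeled CBFb competitor control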
Target sequence (Q01196 whole entry, looked up, the tested form may be a part): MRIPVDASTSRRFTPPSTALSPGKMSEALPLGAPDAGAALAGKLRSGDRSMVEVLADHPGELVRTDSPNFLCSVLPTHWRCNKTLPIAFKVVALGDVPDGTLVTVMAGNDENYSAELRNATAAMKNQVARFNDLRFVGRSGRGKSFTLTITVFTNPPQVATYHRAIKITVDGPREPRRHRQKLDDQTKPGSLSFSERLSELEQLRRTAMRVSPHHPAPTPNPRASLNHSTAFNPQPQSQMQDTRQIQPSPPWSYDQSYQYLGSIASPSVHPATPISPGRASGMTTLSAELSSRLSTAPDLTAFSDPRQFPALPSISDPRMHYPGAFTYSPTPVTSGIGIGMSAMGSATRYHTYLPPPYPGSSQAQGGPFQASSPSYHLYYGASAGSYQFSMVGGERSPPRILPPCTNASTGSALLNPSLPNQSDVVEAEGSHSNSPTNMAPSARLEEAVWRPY
Target sequence (Q13951 whole entry, looked up, the tested form may be a part): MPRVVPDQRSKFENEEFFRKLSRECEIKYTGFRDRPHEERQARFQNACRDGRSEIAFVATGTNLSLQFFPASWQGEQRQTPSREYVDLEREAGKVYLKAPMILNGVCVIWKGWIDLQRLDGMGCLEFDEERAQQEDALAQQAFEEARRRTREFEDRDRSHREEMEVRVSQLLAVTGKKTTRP
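Doses: 20 µM compound in 1% DMSO | Material: Cerulean-labeled Runt domain protein | Amount: Each fluorescent fusion protein 100 nM | Schedule: Two 1 h room-temperature incubations shielded from light | Measured by: FRET fluorescence | Evaluation: Loss of energy transfer signal | Controls: Unlabeled CBFb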
Runt-SMMHC FRET: inhibitors of human RUNX1 Runt domain binding to CBFb-SMMHC | 220,000 tested, 0.74% active | inhibition, % at 20 µM | Q01196+Q13951 | Cerulean-Runt/Venus-CBFb-SMMHC FRET ratio 530/480, 1 h;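 active = mean inhibition across duplicate retests at 20 µM reaching about 50%, limit read from the data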;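 also: 0% = DMSO wells and 100% = wells with excess untagged CBFb-SMMHC; inhibitors lower the FRET ratio by blocking Runt binding to CBFb-SMMHC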
TbHK1 inh: blocks Trypanosoma brucei hexokinase 1 activity. recombinant TbHK1, G6PDH-coupled NADH A340. inhibition, % at 10 µM. 220,000 tested, 0.11% active;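 active = inhibition of 50% or more in the single-dose primary screen; inactive = inhibition below 50%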
RanGTP-Imp inh: inhibitors of RanGTP-importin-beta interaction, primary screen, biochemical, FRET, CFP-Ran, YFP-importin-beta, homogeneous; cell-free CFP-Ran/YFP-importin-beta FRET ratio; inhibition, % (concentration not given with the values); 300,000 tested, 1.1% active; AID 2216;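 active = more than half of the replicate wells show a fall in the fluorescence ratio signal beyond about 16%, limit read from the data, passing the limit was not always enough; inconclusive = exactly half of the replicate wells pass the set limit; inactive = fewer than half of replicates pass the limit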;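 also: 0% = DMSO wells and 100% = Ran loaded with GDP instead of GTP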
* = called active by the depositor; ? = inconclusive; . = no result given. Sampled rows, rich in hits. Any-hit rate of the full collection: about 1.9%.

SMILES	Hck Nef HTS	Runt-CBFb FRET	Runt-SMMHC FRET	TbHK1 inh	RanGTP-Imp inh
Cn1cnnc1SCC(=O)c1c[nH]c2ccccc12	-6	-2	-2	-1	31*
COc1ccc(-n2nc(C(=O)NCC(=O)NCc3cccc(F)c3)c3ccccc3c2=O)cc1Cl	.	.	.	.	4
CC(Sc1nnc(NCc2ccccc2)s1)C(=O)Nc1ccc2c(c1)C(=O)c1ccccc1C2=O (stereo not drawn)	-18	-1	-4	-9	0
CC(=O)Oc1c(-c2ccco2)oc2ccccc2c1=O	-118	20	92*	-28	13
CCOC(=O)N1CCc2c(sc(N)c2C#N)C1	-2	14	1	7	-3
CC1=[N+](CC(=O)c2ccccc2)CCn2cccc21	19	-16	-39	-23	20*
CN1CCc2c(sc3c2C(=O)NC(c2ccc(-c4ccc(Cl)cc4)o2)N3)C1 (stereo not drawn)	18	114*	33	-29	90*
CC(=O)NS(=O)(=O)c1ccc(N2C(=O)c3ccccc3C2=O)cc1	11	1	2	10	20*
COc1ccc2nc3cccc(OC)c3nc2c1	3	-6	-34	0	-10
CCCc1cc(-n2ccnc2)n2c(nc3ccccc32)c1C#N	5	88*	62*	-6	?
O=C1CCNc2cc3ccccc3cc21	8	16	75*	-5	38*
Cc1ccc2nc3c(cc2c1)c(NC(=O)C1CCCO1)nn3CC(C)C (stereo not drawn)	16	41	59*	-1	71*
COc1cc(C2C(C#N)=C(N)N(c3ccc(F)cc3)C3=C2S(=O)(=O)CC3)ccc1O (stereo not drawn)	18	4	-7	-4	2
CC(=O)Oc1ccc2oc(=O)c3c(c2c1)CCCN3C(=O)CN1CCOCC1	23	0	-3	-26	0
Cc1cccc(Cc2nnc(CCC(=O)NCc3ccncc3C)o2)c1	18	1	-1	5	-3
O=S(=O)([N-]c1nc2ccccc2nc1-n1cc[n+](Cc2ccccc2)c1)c1ccccc1	17	17	36	2	?
CSc1ccc(CN(C)CC(=O)Nc2ccc(C)cc2Br)cc1	0	-6	3	-8	0
COc1ccc2nc(-c3ccco3)c(-c3ccco3)nc2c1	1	6	-22	-12	54*
CCCCn1c(N)c(N(CC(C)C)C(=O)CC2OC(=O)c3ccccc32)c(=O)[nH]c1=O (stereo not drawn)	.	.	.	.	1
CC(=O)OCC1OC(Nc2cccc(C)c2)C(OC(C)=O)C(OC(C)=O)C1OC(C)=O (stereo not drawn)	0	-1	-2	27	-1
COc1cccc(N=CC=C2OC(C)(C)C(C)(C)O2)c1	23	-2	-4	-8	9
CCc1nc(SCC(=O)c2cccs2)c2oc3ccccc3c2n1	0	-4	0	-4	6
CCOC(=O)C1CCN(c2cc3c(cc2NC(=O)c2cc(OC)ccc2Br)n(C)c(=O)n3C)CC1	.	.	.	.	-19
COc1ccc(C(=O)/C=C/Nc2ccc(S(=O)(=O)Nc3nc(C)cc(C)n3)cc2)cc1OC	23	44	67*	-20	3
O=C(COc1ccc2ccc(=O)oc2c1)NC1CCCC1	.	.	.	.	3
SMILES	Hck Nef HTS	Runt-CBFb FRET	Runt-SMMHC FRET	TbHK1 inh	RanGTP-Imp inh
O=c1cc(CN2CCc3ccccc32)c2ccc(O)cc2o1	27	15	24	-15	43*
C=CCOC(=O)c1cc(-c2ccc(/C=C3\C(=O)NC(=O)C(C#N)=C3C)o2)ccc1Cl	91*	18	0	-9	.
COc1ccc(-n2c(SCC(=O)Nc3sc4c(c3C#N)CCCC4)nnc2-c2ccccc2OC)cc1	6	-4	-3	-5	1
CCc1cc2c(COC(=O)c3c(C)noc3C)cc(=O)oc2cc1O	-23	51*	86*	-1	18*
Cc1cc(=O)oc2c3c(cc(OCC(=O)NCC4CCC(C(=O)O)CC4)c12)OC(C)(C)CC3 (stereo not drawn)	.	.	.	.	-1
CC(C)(C)OC(=O)NCC(=O)Oc1cc2oc(=O)cc(-c3ccccc3)c2cc1Cl	1	3	81*	-13	0
CCc1ccc(C2=NN(c3ccc(S(N)(=O)=O)cc3)C(c3ccc(F)cc3)C2)cc1 (stereo not drawn)	74*	9	41	-15	?
COc1ccc(NC(=O)CCCn2cnc3ccccc3c2=O)cc1	.	.	.	.	1
Cc1ccc(Cn2nnc(C(=O)Nc3cc(C)ccc3C)c2N)cc1	1	-2	3	-9	2
